In ChEMBL document CHEMBL1155998, “Design and synthesis of piperazinylpyrimidinones as novel selective 5-HT(2C) agonists” (Bioorg Med Chem Lett, 2009):
pEC50: −log10 of the molar value.

Columns and labels:
[1] = biological target: T1, 5-hydroxytryptamine receptor 2C (Homo sapiens, UniProt P28335); assay: Agonist activity at human recombinant 5HT2C receptor expressed in CHO K1 cells assessed as calcium mobilisation by FLIPR assay; format: functional, cell-based
T1 sequence (P28335 whole entry): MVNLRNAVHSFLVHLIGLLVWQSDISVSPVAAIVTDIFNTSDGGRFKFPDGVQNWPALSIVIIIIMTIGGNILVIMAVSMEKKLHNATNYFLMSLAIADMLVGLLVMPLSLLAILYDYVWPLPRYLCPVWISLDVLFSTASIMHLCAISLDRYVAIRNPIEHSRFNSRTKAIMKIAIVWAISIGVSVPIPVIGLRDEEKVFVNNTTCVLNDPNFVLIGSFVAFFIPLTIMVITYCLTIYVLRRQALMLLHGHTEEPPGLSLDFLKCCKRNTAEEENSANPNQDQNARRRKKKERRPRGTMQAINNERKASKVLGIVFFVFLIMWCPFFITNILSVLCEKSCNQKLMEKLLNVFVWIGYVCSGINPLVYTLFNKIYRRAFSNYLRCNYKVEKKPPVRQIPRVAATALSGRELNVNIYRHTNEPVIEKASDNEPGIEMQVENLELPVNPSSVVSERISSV
Outline: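 Recombinant CHO K1 cells expressing the human 5-HT2C receptor. Agonism was read as a fluorescent calcium mobilisation signal in a FLIPR assay. Values were reported as EC50 and Emax (%).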

[2] = biological target: T2, 5-hydroxytryptamine receptor 2C (Homo sapiens) (UniProt P28335); assay: Agonist activity at human recombinant 5HT2C receptor transfected in CHO K1 cells assessed as calcium mobilisation at 10 uM by FLIPR assay relative to serotonin; format: functional, cell-based
T2 sequence (whole entry): T1 sequence (P28335 whole entry)
Outline: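 Recombinant CHO K1 cells stably expressing the human 5-HT2C receptor; agonist-induced calcium mobilisation read as a fluorescence signal on FLIPR. Potency reported as EC50 and efficacy as Emax (%).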

[3] = Lipophilicity, log Dof the compound at pH 7.4; format: physicochemical; details: buffer
MDR1 (human) = assay: Efflux ratio, permeability from basolateral to apical over apical to basolateral side in MDCK cells expressing human MDR1 gene; format: ADME, cell-based, Canis lupus familiaris; details: dog
[4] = Intrinsic clearance in human liver microsomes; format: ADME, Microsome
[5] = biological target: 5-hydroxytryptamine receptor 2A (Homo sapiens, UniProt P28223); assay: Agonist activity at human recombinant 5HT2A receptor transfected in CHO K1 cells assessed as calcium mobilisation at 10 uM by FLIPR assay; format: functional, cell-based
Outline: (§1)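 Recombinant cell-based systems expressing the human 5-HT2A or 5-HT2B receptor. Agonist response was read as calcium mobilisation by FLIPR, with test compound at 10 μM. Results were reported as % agonism.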

[6] = biological target: 5-hydroxytryptamine receptor 2B (Homo sapiens, UniProt P41595); assay: Agonist activity at human recombinant 5HT2B receptor transfected in CHO K1 cells assessed as calcium mobilisation at 10 uM by FLIPR assay; format: functional, cell-based; outline: as §1
Chain of 5-hydroxytryptamine receptor 2B (P41595 whole entry): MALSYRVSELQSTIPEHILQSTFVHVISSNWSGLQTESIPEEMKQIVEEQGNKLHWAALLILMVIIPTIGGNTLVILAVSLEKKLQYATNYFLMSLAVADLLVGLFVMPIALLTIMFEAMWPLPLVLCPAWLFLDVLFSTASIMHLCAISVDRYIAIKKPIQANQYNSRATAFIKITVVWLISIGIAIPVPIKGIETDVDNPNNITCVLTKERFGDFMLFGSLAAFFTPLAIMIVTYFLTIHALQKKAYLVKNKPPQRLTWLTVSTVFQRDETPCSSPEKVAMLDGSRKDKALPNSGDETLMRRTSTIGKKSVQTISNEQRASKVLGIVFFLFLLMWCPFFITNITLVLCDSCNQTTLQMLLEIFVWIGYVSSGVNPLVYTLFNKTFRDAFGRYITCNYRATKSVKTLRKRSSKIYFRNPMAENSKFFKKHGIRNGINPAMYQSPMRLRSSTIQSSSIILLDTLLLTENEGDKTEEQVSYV

Chain of 5-hydroxytryptamine receptor 2A (P28223 whole entry): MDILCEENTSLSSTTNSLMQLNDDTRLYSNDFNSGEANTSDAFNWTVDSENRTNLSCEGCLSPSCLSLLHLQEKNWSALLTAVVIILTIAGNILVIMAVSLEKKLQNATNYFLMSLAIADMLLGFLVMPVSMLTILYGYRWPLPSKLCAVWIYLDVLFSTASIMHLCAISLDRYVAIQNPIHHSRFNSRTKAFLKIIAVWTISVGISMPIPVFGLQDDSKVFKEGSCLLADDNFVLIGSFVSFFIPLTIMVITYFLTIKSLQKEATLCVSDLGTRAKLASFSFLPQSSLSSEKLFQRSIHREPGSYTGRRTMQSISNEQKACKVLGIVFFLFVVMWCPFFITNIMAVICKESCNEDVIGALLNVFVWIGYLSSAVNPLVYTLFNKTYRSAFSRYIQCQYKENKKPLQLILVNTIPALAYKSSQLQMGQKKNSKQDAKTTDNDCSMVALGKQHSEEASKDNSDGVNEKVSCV

Structure (SMILES)	pEC50 [1]	Emax [2] [%]	logD [3]	efflux ratio (MDR1 (human))	microsomal CLint [4] [µL/min/mg]	Activity [5] [%]	Activity [6] [%]
Cc1cc(=O)n(CCCOCc2ccccc2)c(N2CCNCC2)n1	< 5.00						
C[C@@H]1CNCCN1c1cc(=O)n(C)c(CCc2ccccc2Cl)n1	7.68	46	1.6	3.1	24	27	< 5
Cn1c(CCc2cccc(Cl)c2)nc(N2CCNCC2)cc1=O	7.02	59	1.2	4	< 7	57	< 5
CCn1c(CCc2ccccc2Cl)nc(N2CCNCC2)cc1=O	7.68	50	1.9	4.3	30	16	< 5
Cc1cc(=O)n(CCCOc2ccccc2)c(N2CCNC[C@H]2C)n1	6.79	84	0.9		16		
Cn1c(COc2ccc(C(F)(F)F)cc2)nc(N2CCNCC2)cc1=O	< 5.00		1.1		8		
Cn1c(COc2cccc(C(F)(F)F)c2)nc(N2CCNCC2)cc1=O	6.31	49	1.3				
Cc1ccccc1CCc1nc(N2CCNC[C@H]2C)cc(=O)n1C	7.59	59	1.4	3.5	18	50	< 5
CCn1c(COc2cc(F)ccc2Cl)nc(N2CCNCC2)cc1=O	6.99	46	1.4		< 7		
Cc1ccccc1OCc1nc(N2CCNCC2)cc(=O)n1C	6.64	60	0.8		< 7		
Cn1c(COc2cccc(C#N)c2)nc(N2CCNCC2)cc1=O	6.50	63	0.3		< 7		
C[C@@H]1CNCCN1c1cc(=O)n(C)c(CCc2ccccc2)n1	6.58	50	1		< 7	58	< 5
C[C@@H]1CNCCN1c1cc(=O)n(C)c(CCc2cccc(Cl)c2)n1	7.59	59	1.6	3.7	< 10	76	13
Cn1c(COc2ccc(Cl)cc2)nc(N2CCNCC2)cc1=O	< 5.00		0.8		< 7		
Cc1cc(=O)n(CCCOc2ccccc2)c(N2CCNCC2)n1	5.99	77	0.7	1.6	26	44	57
Cn1c(COc2cccc(Cl)c2)nc(N2CCNCC2)cc1=O	6.31	66	1		< 7		
Cc1cc(=O)n(CCCc2ccccc2)c(N2CCNCC2)n1	< 5.00						

Structure (SMILES)	pEC50 [1]	Emax [2] [%]	logD [3]	efflux ratio (MDR1 (human))	microsomal CLint [4] [µL/min/mg]	Activity [5] [%]	Activity [6] [%]
Cn1c(COc2ccccc2C(F)(F)F)nc(N2CCNCC2)cc1=O	7.52	72	1.4		14		
Cc1cc(=O)n(CCCOc2cccc(Cl)c2)c(N2CCNCC2)n1	6.58	86	1.2				
Cc1cc(=O)n(CCCOc2cccc(F)c2)c(N2CCNCC2)n1	< 5.00		0.8				
C[C@@H]1CNCCN1c1ccc(=O)n(CCOc2ccccc2C(F)(F)F)n1	7.33	45	1.4	3.4	15	50	< 10
CCn1c(COc2cccc(C#N)c2)nc(N2CCNCC2)cc1=O	6.95	77	0.4		< 7		
Cc1cc(=O)n(CCCOc2ccc(F)cc2)c(N2CCNCC2)n1	< 5.00		0.7				
Cn1c(CCc2ccccc2)nc(N2CCNCC2)cc1=O	6.56	43	0.6	3.4	< 7	13	< 5
Cc1cc(=O)n(CCCOc2ccc(Cl)cc2)c(N2CCNCC2)n1	6.05	91					
Cn1c(COc2cc(F)ccc2Cl)nc(N2CCNCC2)cc1=O	6.44	48	1		< 7		
Cc1ccc(F)cc1OCc1nc(N2CCNCC2)cc(=O)n1C	7.34	84	1		< 7		
C[C@@H]1CNCCN1c1cc(=O)n(C)c(CCc2ccccc2C(F)(F)F)n1	7.19	59	1.8		29	45	6
Cc1cc(=O)n(CCCOc2ccccc2Cl)c(N2CCNCC2)n1	7.25	83	1		27	58	46
Cc1ccc(Cl)cc1OCc1nc(N2CCNCC2)cc(=O)n1C	6.80	84	1.5		< 7		
Cn1c(COc2ccccc2Cl)nc(N2CCNCC2)cc1=O	7.14	61	0.8		11		
Cn1c(N2CCNCC2)nc(CCc2cccc(Cl)c2)cc1=O	< 5.00		1.3		< 7		
Cc1cc(=O)n(CCCOc2ccccc2F)c(N2CCNCC2)n1	7.11	92	0.45			39	35
